As usually defined, the inhibition is the percentage by which the read-out fell short of the control.

Converted amounts (≈) assume the structure as drawn. The source made the active and inactive calls. No cut-off for these calls is given here.

The record followed here is ChEMBL document CHEMBL1275525, “Activity of hydroxyurea against Leishmania mexicana” (2008).

For experiment [1], the system named is Leishmania mexicana. Put plainly: Antileishmanial activity against Leishmania mexicana MNYC/BZ/62/M379 promastigotes at 10 ug/ml after 48 hrs by hemocytometer. The experiment is classed as functional, organism-based.
In experiment [2] the test system is Leishmania mexicana. The experiment in a line: Antileishmanial activity against Leishmania mexicana MHOM/MX/00/Tab3 promastigotes at 10 ug/ml after 48 hrs by hemocytometer. The experiment is classed as functional, organism-based.
The test system of experiment [3] is Leishmania mexicana. The experiment in a line: Antileishmanial activity against Leishmania mexicana MNYC/BZ/62/M379 promastigotes at 100 ug/ml after 48 hrs by hemocytometer. It counts as functional, organism-based.
In experiment [4] the test system is Leishmania mexicana. Put plainly: Antileishmanial activity against Leishmania mexicana MHOM/MX/00/Tab3 promastigotes at 100 ug/ml after 48 hrs by hemocytometer. It counts as functional, organism-based.
Experiment [5] concerns Leishmania mexicana. The experiment in a line: Antileishmanial activity against Leishmania mexicana MNYC/BZ/62/M379 promastigotes assessed as survival rate after 6 days by hemocytometer. The experiment is classed as functional. In short, it runs like this: (§1)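 Promastigotes were grown cell-free at 26°C in DMEM with 10% heat-inactivated FCS, with drug at 0.01–100 µg/ml. Parasite density was counted by hemacytometer every other day, and the value was taken on day 6. Data were recorded in triplicate, and experiments were run four times.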

Experiment [6] concerns Leishmania mexicana. Put plainly: Antileishmanial activity against Leishmania mexicana MHOM/MX/00/Tab3 promastigotes assessed as survival rate after 6 days by hemocytometer. It counts as functional. In short, it runs like this: as §1
For experiment [7], the system named is Leishmania mexicana. The experiment in a line: Antileishmanial activity against Leishmania mexicana MNYC/BZ/62/M379 promastigotes measured on day 6 by hemocytometer. It counts as functional. The following applies: MNYC/BZ/62/M379, 144 h, read-out: ED50 (the source's name). In short, it runs like this:
(§2)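 Promastigotes were cultured cell-free at 26°C in DMEM with 10% heat-inactivated FCS, with hydroxyurea at 0.01-100 µg/ml. Density was counted by hemacytometer every other day, and inhibition versus untreated control was taken on day 6 of culture.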

The test system of experiment [8] is Leishmania mexicana. The experiment in a line: Antileishmanial activity against Leishmania mexicana MHOM/MX/00/Tab3 promastigotes measured on day 6 by hemocytometer. The experiment is classed as functional. The following applies: MHOM/MX/00/Tab3, 144 h, read-out: ED50 (the source's name). The gist of the method: as §2
The subject of experiment [9] is Leishmania mexicana. Put plainly: Antileishmanial activity against Leishmania mexicana MHOM/MX/00/Tab3 infected in BALB/c mouse macrophage assessed as growth inhibition at 1 ug/ml after 6 days by hemocytometer. The experiment is classed as functional. In short, it runs like this: (§3)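 Resident peritoneal macrophages from male BALB/c mice were plated at 10^6 cells/ml and incubated for 24 h at 32°C in 5% CO2. Adherent cells were infected with 10^7 mid-log amastigote-like forms for 48 h at 32°C, then washed. Drug was applied for 6 days at 32°C, then replaced with drug-free medium and shifted to 26°C. Released promastigotes were counted by hemacytometer 6 days later, in triplicate. Inhibition = 100×(Tc−Tp)/Tc versus untreated.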

In experiment [10] the test system is Leishmania mexicana. The experiment in a line: Antileishmanial activity against Leishmania mexicana MHOM/MX/00/Tab3 infected in BALB/c mouse macrophage assessed as growth inhibition at 10 ug/ml after 6 days by hemocytometer. It counts as functional. The gist of the method:
as §3

Experiment [11] has as its system Leishmania mexicana. The experiment in a line: Antileishmanial activity against Leishmania mexicana MHOM/MX/00/Tab3 infected in BALB/c mouse macrophage assessed as growth inhibition at 100 ug/ml after 6 days by hemocytometer. The following applies: MHOM/MX/00/Tab3, 144 h. The experiment is classed as functional. In short, it runs like this: (§4)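 Peritoneal resident macrophages from male BALB/c mice (20-25 g) were pooled, washed, plated at 10^6 cells/ml, and left to adhere for 24 h at 32°C in 5% CO2. Adherent cells were infected with 10^7 mid-log amastigote-like forms for 48 h, then washed. Drug was given at 0.01-100 µg/ml for 3, 6, 9 or 12 days at 32°C. After removal, plates moved to 26°C; released promastigotes were hemacytometer-counted 6 days later. Inhibition = 100 x (Tc − Tp)/Tc; triplicate.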

Experiment [12] relates to Leishmania mexicana. Put plainly: Antileishmanial activity against Leishmania mexicana MNYC/BZ/62/M379 infected in BALB/c mouse macrophage assessed as growth inhibition at 1 ug/ml after 6 days by hemocytometer. The experiment is classed as functional. In short, it runs like this:
as §3

Experiment [13] deals with Leishmania mexicana. Put plainly: Antileishmanial activity against Leishmania mexicana MNYC/BZ/62/M379 infected in BALB/c mouse macrophage assessed as growth inhibition at 10 ug/ml after 6 days by hemocytometer. The experiment is classed as functional. The gist of the method:
as §3

Experiment [14] concerns Leishmania mexicana. The experiment in a line: Antileishmanial activity against Leishmania mexicana MNYC/BZ/62/M379 infected in BALB/c mouse macrophage assessed as growth inhibition at 100 ug/ml after 6 days by hemocytometer. The experiment is classed as functional. The following applies: MNYC/BZ/62/M379, 144 h. In short, it runs like this:
as §4

For experiment [15], the system named is Leishmania mexicana. The experiment in a line: Antileishmanial activity against Leishmania mexicana MHOM/MX/00/Tab3 infected in BALB/c mouse macrophage measured on day 6 by hemocytometer. It counts as functional. The following applies: MHOM/MX/00/Tab3, 144 h, read-out: ED50 (the source's name). The gist of the method:
as §4

Experiment [16] deals with Leishmania mexicana. The experiment in a line: Antileishmanial activity against Leishmania mexicana MNYC/BZ/62/M379 infected in BALB/c mouse macrophage measured on day 6 by hemocytometer. The experiment is classed as functional. The following applies: MNYC/BZ/62/M379, 144 h, read-out: ED50 (the source's name). In short, it runs like this:
as §4

Experiment [17] relates to Leishmania mexicana. The experiment in a line: Cell cycle arrest in Leishmania mexicana assessed as accumulation at G2/M phase at 10 ug/ml after 48 hrs by fluorescence-activated cell sorter. The experiment is classed as functional, organism-based. The gist of the method:
(§5)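 Mid-log promastigotes were exposed 48 h at 26°C to 1, 10 or 100 µg/ml, washed in PBS with 0.02 M EDTA, and fixed in cold methanol for 24 h. They were then stained 20 min at 25°C with RNase I (50 µg/ml) and PI (25 µg/ml), kept on ice, and analysed by FACS for DNA content.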

Experiment [18] relates to Leishmania mexicana. The experiment in a line: Cell cycle arrest in Leishmania mexicana assessed as accumulation at G2/M phase at 100 ug/ml after 48 hrs by fluorescence-activated cell sorter. It counts as functional, organism-based. In short, it runs like this: as §5
Experiment [19] deals with Leishmania mexicana. The experiment in a line: Cell cycle arrest in Leishmania mexicana assessed as accumulation at G2/M phase at 1 ug/ml after 48 hrs by fluorescence-activated cell sorter. It counts as functional, organism-based. The gist of the method:
as §5

Experiment [20] relates to Leishmania mexicana. The experiment in a line: Antileishmanial activity against Leishmania mexicana infected in BALB/c mouse macrophage assessed as growth inhibition at 0.01 ug/ml after 3 days by hemocytometer. The experiment is classed as functional. Particulars: 72 h. In short, it runs like this:
as §4

Experiment [21] deals with Leishmania mexicana. Put plainly: Antileishmanial activity against Leishmania mexicana infected in BALB/c mouse macrophage assessed as growth inhibition at 0.01 ug/ml after 12 days by hemocytometer. The experiment is classed as functional. The following applies: 288 h. The gist of the method: as §4
The subject of experiment [22] is Leishmania mexicana. The experiment in a line: Antileishmanial activity against Leishmania mexicana infected in BALB/c mouse macrophage assessed as growth inhibition at 0.1 ug/ml after 3 days by hemocytometer. It counts as functional. The following applies: 72 h. The gist of the method: as §4
Experiment [23] deals with Leishmania mexicana. Put plainly: Antileishmanial activity against Leishmania mexicana infected in BALB/c mouse macrophage assessed as growth inhibition at 0.1 ug/ml after 12 days by hemocytometer. The experiment is classed as functional. The following applies: 288 h. The gist of the method:
as §4

In experiment [24] the test system is Leishmania mexicana. The experiment in a line: Antileishmanial activity against Leishmania mexicana infected in BALB/c mouse macrophage assessed as growth inhibition at 1 ug/ml after 3 days by hemocytometer. It counts as functional. The following applies: 72 h. The gist of the method:
as §4

Experiment [25] relates to Leishmania mexicana. Put plainly: Antileishmanial activity against Leishmania mexicana infected in BALB/c mouse macrophage assessed as growth inhibition at 1 ug/ml after 12 days by hemocytometer. It counts as functional. Particulars: 288 h. The gist of the method: as §4
In experiment [26] the test system is Leishmania mexicana. Put plainly: Antileishmanial activity against Leishmania mexicana infected in BALB/c mouse macrophage assessed as growth inhibition at 10 ug/ml after 3 days by hemocytometer. It counts as functional. Particulars: 72 h. The gist of the method: as §4
In experiment [27] the test system is Leishmania mexicana. The experiment in a line: Antileishmanial activity against Leishmania mexicana infected in BALB/c mouse macrophage assessed as growth inhibition at 10 ug/ml after 12 days by hemocytometer. The experiment is classed as functional. Particulars: 288 h. In short, it runs like this:
as §4

Experiment [28] concerns Leishmania mexicana. Put plainly: Antileishmanial activity against Leishmania mexicana infected in BALB/c mouse macrophage assessed as growth inhibition at 100 ug/ml after 3 days by hemocytometer. It counts as functional, organism-based. In short, it runs like this: as §4
Experiment [29] concerns Leishmania mexicana. The experiment in a line: Antileishmanial activity against Leishmania mexicana promastigotes assessed as parasite burden at 1 ug/ml after 8 days by hemacytometer.
Experiment [30] has as its system Leishmania mexicana. The experiment in a line: Antileishmanial activity against Leishmania mexicana promastigotes assessed as parasite burden at 10 ug/ml after 8 days by hemacytometer.
Experiment [31] deals with Leishmania mexicana. The experiment in a line: Antileishmanial activity against Leishmania mexicana promastigotes assessed as parasite burden at 100 ug/ml after 8 days by hemacytometer.
The subject of experiment [32] is Leishmania mexicana. The experiment in a line: Antileishmanial activity against Leishmania mexicana MHOM/MX/00/Tab3 infected in BALB/c mouse macrophage assessed as growth inhibition at 25 ug/ml after 6 days by hemocytometer. The experiment is classed as functional, organism-based.
In experiment [33] the test system is Leishmania mexicana. Put plainly: Antileishmanial activity against Leishmania mexicana MNYC/BZ/62/M379 infected in BALB/c mouse macrophage assessed as growth inhibition at 25 ug/ml after 6 days by hemocytometer. It counts as functional, organism-based.

Regarding `NC(=O)NO` [HYDROXYUREA], the result in experiment [1], in [2], in [3], in [4], in experiment [17] and in experiment [18] was Active. Moreover, the Survival turned out to be 11.6% in experiment [5] and 3.1% in experiment [6]. Also, the EC50 in experiment [7] turned out to be 0.05 µg/mL (≈ 0.657 µM); in [8] it was 0.05 µg/mL (≈ 0.657 µM); in [15], 0.015 µg/mL (≈ 0.197 µM); in experiment [16], 0.015 µg/mL (≈ 0.197 µM). The inhibition at 1 µg/mL in experiment [9] (MHOM/MX/00/Tab3, 144 h) was found to be 96%; in experiment [12] (MNYC/BZ/62/M379, 144 h) it was 94%; in experiment [24], 87%; in experiment [25], 94%. Also, the inhibition at 10 µg/mL was 100% in experiment [10] (MHOM/MX/00/Tab3, 144 h); 100% in experiment [13] (MNYC/BZ/62/M379, 144 h); 93% in experiment [26]; 98% in [27]. Further, the inhibition at 100 µg/mL in [11] and in experiment [14] was 100% in each case. In experiment [19], the result was inactive. Besides, the inhibition at 0.01 µg/mL in [20] was 44%; in experiment [21], 67%. Moreover, the inhibition at 0.1 µg/mL is 72% in experiment [22] and 85% in [23]. For the same compound, the inhibition result in experiment [28] is “Active”. Further, the Activity in experiment [29] is 8.5 ×10⁶ /ml; in experiment [30], 4.3 ×10⁶ /ml; in experiment [31], 0 mL⁻¹.
Consider MEGLUMINE ANTIMONATE, for which the inhibition stood at 32% in experiment [9]; 54% in experiment [10]; 77% in experiment [32]; 33% in experiment [12]; 69% in experiment [13]; 93% in experiment [33].
